From ChEMBL document CHEMBL3271970, “Radiopharmaceuticals. 16. Halogenated dopamine analogs. Synthesis and radiolabeling of 6-iododopamine and tissue distribution studies in animals” (J Med Chem, 1976)

Columns and labels:
Mus musculus [1] = assay: Biodistribution in thyroid gland of mouse assessed per organ at 8 to 11 x 10^-8 mol, iv measured after 120 mins; format: ADME, organism-based; settings: in vivo, 2 h
In short: (§1)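 Tracer labelled with either 123I or 131I, in water or saline, used within 30 min of preparation. Mice dosed iv at 8-11 × 10^-8 mol/mouse and killed by ether overdose. Organs counted as % dose/organ ± SD, n = 3-10 mice per time point.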

Blood [2] = assay: Biodistribution in blood of rat at 3.6 x 10^-8 mol, iv measured after 2 hrs; format: ADME, organism-based; settings: in vivo
In short: (§2)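 [131I]-6-iododopamine in water or saline, used within 30 min of preparation. Injected iv at 3.6 × 10^-8 mol/rat. Rats killed by ether overdose at 5 min to 24 h. Blood radioactivity expressed as % dose/g, mean ± SD of four rats.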

Liver [3] = assay: Biodistribution in liver of rat assessed per organ at 3.6 x 10^-8 mol, iv measured after 2 hrs; format: ADME, organism-based; settings: in vivo
In short: (§3)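 [131I]-labelled tracer in water or saline, injected within 30 min of preparation. Rats given 3.6 × 10^-8 mol/rat iv, killed by ether overdose at each time point. Organs excised and radioactivity counted as % dose/organ, mean ± SD of four rats.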

Liver [4] = assay: Biodistribution in liver of mouse assessed per organ at 8 to 11 x 10^-8 mol, iv measured after 5 mins; format: ADME, organism-based; settings: in vivo
In short: (§4)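 [131I]- or [123I]-6-iododopamine in water or saline, used within 30 min of preparation. Injected iv at 8-11 × 10^-8 mol/mouse. Mice killed by ether overdose at 5-240 min; 3-10 mice per time point. Tissue radioactivity expressed as % dose/organ ± SD.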

Liver [5] = assay: Biodistribution in liver of rat assessed per organ at 3.6 x 10^-8 mol, iv measured after 30 mins; format: ADME, organism-based; settings: in vivo, 0.5 h; in short: as §3
Rattus norvegicus [6] = assay: Biodistribution in adrenal cortex of rat assessed per organ at 3.6 x 10^-8 mol, iv measured after 60 mins; format: ADME, organism-based; settings: in vivo, 1 h
In short: (§5)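 [131I]-6-iododopamine in water or saline, used within 30 min of preparation. Injected iv at 3.6 × 10^-8 mol/rat. Rats killed by ether overdose at 5, 30 or 60 min, or at 2, 4 or 24 h. Tissue radioactivity expressed as % dose/organ, mean ± SD of four rats.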

Blood [7] = assay: Biodistribution in blood of rat at 3.6 x 10^-8 mol, iv measured after 60 mins; format: ADME, organism-based; settings: in vivo, 1 h; in short: as §2
Liver [8] = assay: Biodistribution in liver of mouse assessed per organ at 8 to 11 x 10^-8 mol, iv measured after 120 mins; format: ADME, organism-based; settings: in vivo, 2 h; in short: as §4
Rattus norvegicus [9] = assay: Biodistribution in thyroid gland of rat assessed per organ at 3.6 x 10^-8 mol, iv measured after 24 hrs; format: ADME, organism-based; settings: in vivo; in short: as §3
Mus musculus [10] = assay: Biodistribution in thyroid gland of mouse assessed per organ at 8 to 11 x 10^-8 mol, iv measured after 15 mins; format: ADME, organism-based; settings: in vivo, 0.25 h; in short: as §1
Kidney [11] = assay: Biodistribution in kidney of mouse assessed per organ at 8 to 11 x 10^-8 mol, iv measured after 15 mins; format: ADME, organism-based; settings: in vivo, 0.25 h; in short: as §4
Rattus norvegicus [12] = assay: Biodistribution in thyroid gland of rat assessed per organ at 3.6 x 10^-8 mol, iv measured after 30 mins; format: ADME, organism-based; settings: in vivo, 0.5 h; in short: as §3
Adrenal medulla [13] = assay: Biodistribution in adrenal medulla of rat assessed per organ at 3.6 x 10^-8 mol, iv measured after 30 mins; format: ADME, organism-based; settings: in vivo, 0.5 h; in short: as §5
Rattus norvegicus [14] = assay: Biodistribution in adrenal cortex of rat assessed per organ at 3.6 x 10^-8 mol, iv measured after 2 hrs; format: ADME, organism-based; settings: in vivo; in short: as §5
Adrenal medulla [15] = assay: Biodistribution in adrenal medulla of rat assessed per organ at 3.6 x 10^-8 mol, iv measured after 60 mins; format: ADME, organism-based; settings: in vivo, 1 h; in short: as §5
[16] = Biodistribution in thyroid gland of mongrel dog assessed per organ at 1.29 x 10^-6 mol, iv measured after 2 hrs; format: ADME, organism-based, Canis lupus familiaris; settings: in vivo
In short: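 Radioiodine-labelled tracer given at 1.29 × 10^-6 mol/dog. One dog per time point, killed at 2 or 24 h. Thyroids and other small organs were taken intact and counted. Large organs were sampled three times and averaged. Result given as % dose/organ.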

Kidney [17] = assay: Biodistribution in kidney of rat assessed per organ at 3.6 x 10^-8 mol, iv measured after 5 mins; format: ADME, organism-based; settings: in vivo; in short: as §5
Mus musculus [18] = assay: Biodistribution in adrenal gland of mouse assessed per organ at 8 to 11 x 10^-8 mol, iv measured after 120 mins; format: ADME, organism-based; settings: in vivo, 2 h; in short: as §4
Kidney [19] = assay: Biodistribution in kidney of rat assessed per organ at 3.6 x 10^-8 mol, iv measured after 2 hrs; format: ADME, organism-based; settings: in vivo; in short: as §5
Rattus norvegicus [20] = assay: Biodistribution in adrenal cortex of rat assessed per organ at 3.6 x 10^-8 mol, iv measured after 24 hrs; format: ADME, organism-based; settings: in vivo; in short: as §5
Rattus norvegicus [21] = assay: Biodistribution in adrenal cortex of rat assessed per organ at 3.6 x 10^-8 mol, iv measured after 4 hrs; format: ADME, organism-based; settings: in vivo; in short: as §5
Liver [22] = assay: Biodistribution in liver of mouse assessed per organ at 8 to 11 x 10^-8 mol, iv measured after 15 mins; format: ADME, organism-based; settings: in vivo, 0.25 h; in short: as §4
Mus musculus [23] = assay: Biodistribution in adrenal gland of mouse assessed per organ at 8 to 11 x 10^-8 mol, iv measured after 15 mins; format: ADME, organism-based; settings: in vivo, 0.25 h; in short: as §4
[24] = Biodistribution in adrenal medulla of mongrel dog assessed per organ at 1.29 x 10^-6 mol, iv measured after 2 hrs; format: ADME, organism-based, Canis lupus familiaris; settings: in vivo
In short: (§6)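 Radioiodinated ([123I] or [131I]) 6-iododopamine in water or saline, used within 30 min of preparation. Given iv at 1.29 × 10^-6 mol/dog; one dog per time point, killed at 2 or 24 h. Large organs counted as three samples and averaged; adrenals and thyroid taken intact and counted. Expressed as % dose/organ.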

Kidney [25] = assay: Biodistribution in kidney of mouse assessed per organ at 8 to 11 x 10^-8 mol, iv measured after 60 mins; format: ADME, organism-based; settings: in vivo, 1 h; in short: as §4
Blood [26] = assay: Biodistribution in blood of rat at 3.6 x 10^-8 mol, iv measured after 4 hrs; format: ADME, organism-based; settings: in vivo; in short: as §2
Rattus norvegicus [27] = assay: Biodistribution in thyroid gland of rat assessed per organ at 3.6 x 10^-8 mol, iv measured after 2 hrs; format: ADME, organism-based; settings: in vivo; in short: as §3
Liver [28] = assay: Biodistribution in liver of mouse assessed per organ at 8 to 11 x 10^-8 mol, iv measured after 30 mins; format: ADME, organism-based; settings: in vivo, 0.5 h; in short: as §4
Kidney [29] = assay: Biodistribution in kidney of mouse assessed per organ at 8 to 11 x 10^-8 mol, iv measured after 120 mins; format: ADME, organism-based; settings: in vivo, 2 h; in short: as §4
Kidney [30] = assay: Biodistribution in kidney of rat assessed per organ at 3.6 x 10^-8 mol, iv measured after 24 hrs; format: ADME, organism-based; settings: in vivo; in short: as §5
Kidney [31] = assay: Biodistribution in kidney of mouse assessed per organ at 8 to 11 x 10^-8 mol, iv measured after 240 mins; format: ADME, organism-based; settings: in vivo, 4 h; in short: as §4
Adrenal medulla [32] = assay: Biodistribution in adrenal medulla of rat assessed per organ at 3.6 x 10^-8 mol, iv measured after 4 hrs; format: ADME, organism-based; settings: in vivo; in short: as §5
Mus musculus [33] = assay: Biodistribution in adrenal gland of mouse assessed per organ at 8 to 11 x 10^-8 mol, iv measured after 5 mins; format: ADME, organism-based; settings: in vivo; in short: as §4
[34] = Biodistribution in kidney of mongrel dog assessed per organ at 1.29 x 10^-6 mol, iv measured after 24 hrs; format: ADME, organism-based, Canis lupus familiaris; settings: in vivo; in short: as §6
Liver [35] = assay: Biodistribution in liver of mongrel dog assessed per organ at 1.29 x 10^-6 mol, iv measured after 2 hrs; format: ADME, organism-based, Canis lupus familiaris; settings: in vivo; in short: as §6

Compound `Br.NCCc1cc(O)c(O)cc1[131I]` has a Drug uptake (Mus musculus [1]) of 0.176 %ID, a Drug uptake (Blood [2]) of 0.052 %ID and a Drug uptake (Liver [3]) of 0.33 %ID. It also gave a Drug uptake (Liver [4]) of 7.1 %ID, a Drug uptake (Liver [5]) of 2.36 %ID and a Drug uptake (Rattus norvegicus [6]) of 0.007 %ID. The Drug uptake (Blood [7]) was 0.131 %ID, the Drug uptake (Liver [8]) was 0.84 %ID and the Drug uptake (Rattus norvegicus [9]) was 0.65 %ID. For the same compound, the Drug uptake (Mus musculus [10]) was 0.067 %ID, the Drug uptake (Kidney [11]) was 3.44 %ID and the Drug uptake (Rattus norvegicus [12]) was 0.062 %ID. The Drug uptake (Adrenal medulla [13]) was 0.0138 %ID, the Drug uptake (Rattus norvegicus [14]) was 0.0028 %ID and the Drug uptake (Adrenal medulla [15]) was 0.0038 %ID. The Drug uptake [16] was 0.026 %ID, the Drug uptake (Kidney [17]) was 3.55 %ID and the Drug uptake (Mus musculus [18]) was 0.02 %ID. The Drug uptake (Kidney [19]) was 0.168 %ID, the Drug uptake (Rattus norvegicus [20]) was 0.000081 %ID and the Drug uptake (Rattus norvegicus [21]) was 0.002 %ID. For the same compound, the Drug uptake (Liver [22]) was 3.64 %ID, the Drug uptake (Mus musculus [23]) was 0.015 %ID and the Drug uptake [24] was 0.0062 %ID. For the same compound, the Drug uptake (Kidney [25]) was 1 %ID, the Drug uptake (Blood [26]) was 0.055 %ID and the Drug uptake (Rattus norvegicus [27]) was 0.183 %ID. For the same compound, the Drug uptake (Liver [28]) was 2.4 %ID, the Drug uptake (Kidney [29]) was 0.78 %ID and the Drug uptake (Kidney [30]) was 0.024 %ID. For the same compound, the Drug uptake (Kidney [31]) was 0.79 %ID, the Drug uptake (Adrenal medulla [32]) was 0.0047 %ID and the Drug uptake (Mus musculus [33]) was 0.03 %ID. It also gave a Drug uptake [34] of 0.075 %ID and a Drug uptake (Liver [35]) of 2.24 %ID.
